Screening data (PubChem BioAssay)
Arrestin-AP2 inh = blocks beta-arrestin peptide binding to AP2 adaptin; FITC-arrestin peptide / GST-AP2 beads, flow cytometry; AP2 beta2 appendage carries R879A mutation; inhibition, % at 10 µM; hit rate 0.31% among 340,000; AID 504490;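 active means inhibition above a set limit, near 3 SD of compounds lacking own fluorescence, cut at about 54% in these data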;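 further: plate controls were DMSO wells for no effect and 5 µM unlabelled arrestin peptide for full effect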
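Material – GST-tagged AP2 beta2-adaptin appendage (R879A) on 4 µm glutathione beads · Probe or stimulus – fluorescein-tagged arrestin peptide at 50 nM final · Timing – 12 min plus 1 h, RT · Detection – bead flow cytometry, FITC channel · Read-out basis – inhibition as reduced fluorescein signal on beads, percent · Medium – PBS plus Tween 20 (0.05%) and BSA (0.1%)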
Beta2AR agonist = human beta-2 adrenergic receptor agonism by FAP; P07550; Am2.2-beta2AR cells, FAP receptor internalization, flow cytometry; response, % (test concentration not listed); hit rate 0.43% among 340,000; AID 504454;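 active means response above a set limit, near 3 SD of response in nonfluorescent compounds, cut at about 42% in these data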
ABHD5-PLIN5 inh = ABHD5-PLIN5 protein interaction inhibition; Q00G26+Q8WTS1; Split G. princeps luciferase complementation, luminescence, 4 h; inhibition, % at 4 µM; hit rate 0.78% among 360,000;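 active means inhibition above the mean inhibition across every tested compound plus 3 SD, cut at about 22% in these data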;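 further: 0% = DMSO only wells and the 100% control is not disclosed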
Rin1 Abl inh = blocks binding of human Rin1 to Abl. hit rate 0.4% among 360,000. inhibition, % at 7.35 µM. TR-FRET Rin1/Abl binding, biochemical; in the data active means inhibition above about 5%, passing the limit was not always enough
UHRF1 binding = human UHRF1 methylated DNA binding inhibitors | hit rate 0.75% among 370,000 | Q96T88 | UHRF1 binding to methylated oligo, TR-FRET | inhibition, % at 4.4 µM | AID 687016; in the data active means inhibition above about 21%;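 further: UHRF1 SRA domain binding a hemimethylated CpG hairpin DNA probe; 0% = median of test compound wells and 100% = reference inhibitor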
MBD2 inh = MBD2-methylated oligo binding inhibition | AID 686964 | hit rate 0.31% among 370,000 | inhibition, % at 4.4 µM | TR-FRET, MBD2 binding to methylated oligonucleotide; in the data active means inhibition above about 13%
ABHD5 PLIN5 conf = ABHD5-PLIN5 interaction inhibition, confirmed; biochemical ABHD5-PLIN5 interaction, luminescence; AID 651612; inhibition, % at 4 µM; hit rate 67% among 2,200; shares compounds with ABHD5-PLIN5 inh; in the data active means inhibition above about 23%;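 further: 0% = DMSO vehicle wells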
HNF4 counter = HNF4 split-luciferase signal hit, counter-screen; shares compounds with ABHD5-PLIN5 inh; HNF4 dimerization, luminescence, biochemical; inhibition, % at 4 µM; hit rate 77% among 2,200; AID 651674;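 active means mean inhibition across replicate wells exceeding the computed hit threshold, cut at about 13% in these data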;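 further: light from luciferase halves that rejoin when HNF4 fusion proteins dimerize; 0% = DMSO only wells and the 100% control is not given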
An asterisk follows results filed as active; / = no result shown. Sampled rows, rich in hits. Any-hit rate of the full collection: about 2.5%.

SMILES	Arrestin-AP2 inh	Beta2AR agonist	ABHD5-PLIN5 inh	Rin1 Abl inh	UHRF1 binding	MBD2 inh	ABHD5 PLIN5 conf	HNF4 counter
COc1ccccc1C(=O)NC1CCCCN(Cc2ccc(OC(F)(F)F)cc2)C1=O (stereo not drawn)	/	/	/	/	0.0	4.1	/	/
C[C@H](O)[C@@H]1CN2CCc3ccc(N4CCOCC4)cc3[C@@H]2C[C@@H]1N(C)C(=O)c1ccccc1F	/	/	/	/	-0.2	3.8	/	/
CCOC(=O)CSc1nnc(NCC(=O)OC)c(=O)[nH]1	7.5	1.3	25.9*	-0.7	-0.6	-6.0	41.5*	79.5*
Cc1ccc2nc(-c3ccco3)c(CC3CCCCC3)n2c1	/	/	35.0*	3.7	/	/	17.0	21.7*
Clc1nssc1=Nc1ccc(Br)cc1	31.9	5.0	23.6*	2.6	-5.4	-0.9	22.5*	70.6*
Cc1ccc(/C=C2\C(=O)Nc3ccccc32)o1	2.6	2.0	24.4*	-2.2	0.0	-2.5	8.4	39.7*
COCCCn1c(C)cc(C(=O)COC(=O)CCc2nc3ccccc3c(=O)[nH]2)c1C	/	/	/	/	-2.1	9.1	/	/
O=C(Cn1ncc(Cl)c(Cl)c1=O)N1CCN(Cc2ccccc2)CC1	-12.5	16.5	5.5	-0.5	4.2	0.7	/	/
O=C(/C=C/c1ccccc1)COC(=O)c1ccccc1	12.5	9.8	59.3*	2.5	5.6	4.2	80.3*	92.3*
CCCCNC(=O)C1CCN(Cc2ccc(OCc3ccccc3)cc2)CC1	-10.3	7.0	9.4	6.5	-1.5	-2.9	/	/
O=C(Oc1ccc([N+](=O)[O-])cc1)O[C@H]1CC[C@@]23CCCN2C(=O)CCC[C@H]3C1	/	/	/	/	-0.3	-2.9	/	/
O=C(C1=C(O)C(=O)N(Cc2ccco2)C1c1cccs1)c1cccs1 (stereo not drawn)	40.2	9.7	7.8	-3.1	4.4	1.8	/	/
NC(=O)c1ccc(NC(=O)CSc2nncn2-c2ccccc2)cc1	-14.2	-11.8	7.1	0.0	-0.5	-1.8	/	/
O=C1/C(=C/c2ccccc2[N+](=O)[O-])COc2ccccc21	25.4	7.6	57.5*	-0.8	4.6	-0.8	79.3*	76.3*
CCOc1ccc(-n2c(SC/C=C/c3ccccc3)nnc2-c2ccco2)cc1	/	/	/	/	-1.1	2.5	/	/
CCn1c(=O)n(CC(=O)N2CCN(C(C)=O)CC2)c(=O)c2ccccc21	/	/	/	/	-4.0	-6.8	/	/
Cc1ccc(NC(=O)CCc2nnc3ccc(NCc4ccco4)nn23)nc1	-5.7	-0.5	38.8*	3.4	0.6	0.8	14.2	24.1*
COc1cc(/C=C/C(=O)c2ccc(F)cc2)cc(OC)c1OC	-21.5	3.4	37.6*	-7.1	4.3	4.1	68.0*	53.4*
CC(=O)Nc1ccc(C2=NNC(=Nc3ccc(S(=O)(=O)N4CCOCC4)cc3)SC2)cc1	-2.0	3.2	75.5*	0.5	-5.6	-1.2	59.4*	79.2*
COc1ccc(NC(=O)C2CCCN(CCCc3ccccc3)C2)cc1OCC(C)C (stereo not drawn)	1.7	22.2	38.5*	1.9	-0.5	-2.6	22.0*	14.9*
COC(=O)[C@]1(CNC(=O)Nc2ccc(C)c(Cl)c2)CC(=O)N(C)[C@@H]1c1ccccc1	/	/	/	/	5.3	1.6	/	/
Cc1ccc(-c2nn(Cc3ccccc3)cc2C(=O)N2CCN(c3ccccn3)CC2)cc1	3.0	-3.1	-5.2	2.3	-0.8	-3.2	/	/
CCOC(=O)C1CCN(C(=O)CCc2nnc3ccc(NCc4ccco4)nn23)CC1	18.7	2.7	51.1*	5.0	-1.0	0.5	13.2	12.0
CC(C)(C)c1ccc(/C=C/C(=O)c2ccc(NC3=NCCCS3)cc2)cc1	-4.1	8.3	50.4*	1.8	-0.5	1.8	57.4*	38.3*
O=S1(=O)c2ccc(Br)cc2OC[C@@H](c2ccccc2)N1Cc1cn(Cc2ccccc2)nn1	/	/	/	/	16.3	3.8	/	/
SMILES	Arrestin-AP2 inh	Beta2AR agonist	ABHD5-PLIN5 inh	Rin1 Abl inh	UHRF1 binding	MBD2 inh	ABHD5 PLIN5 conf	HNF4 counter
Cc1ccc(C(=O)/C=C/c2ccc3ncccc3c2)cc1	-3.4	-3.1	37.6*	-0.6	2.7	3.1	78.0*	78.2*
O=C1CCN(Cc2ccc(O)cc2)CCN1[C@H](CO)c1ccccc1	31.2	-0.3	47.4*	0.0	-0.9	-3.9	4.4	14.8*
Cc1ccc(/C=C/C(=O)Nc2cccc3ncccc23)o1	6.9	0.3	42.5*	3.0	-6.7	-7.7	29.5*	32.9*
O=C1C(NC(=O)N2c3ccccc3C=Cc3ccccc32)CCCCN1Cc1cccc(Cl)c1 (stereo not drawn)	/	/	/	/	-0.5	0.6	/	/
Cc1ccc(-c2cc(-c3nnc(SCC(=O)Nc4cccc5ccccc45)n3N)[nH]n2)cc1	/	/	/	/	0.6	5.6	/	/
O=C(COc1ccccc1Cl)Nc1ccc(N2CCCC2)cc1	22.7	-5.8	26.1*	1.9	0.5	-0.5	44.7*	7.1
Cc1cc(C(F)(F)F)nn1Cc1ccc(C(=O)NCc2ccco2)o1	-7.7	-8.4	23.2*	1.7	-2.3	-9.0	29.0*	22.6*
CCCc1cc(CN2CCOCC2)c(O)c(CN2CCOCC2)c1O	-9.2	-0.7	25.5*	0.1	-5.0	-5.2	63.1*	99.5*
COc1ccc(NC(=O)C(c2ccnc3ccccc23)n2c(=O)c(-c3ccco3)nc3ccccc32)cc1 (stereo not drawn)	/	/	35.6*	/	-3.9	-10.2	25.5*	5.9
CN(C)CCCN(C(=O)c1ccc(S(=O)(=O)N(C)C2CCCCC2)cc1)c1nc2ccc(F)cc2s1	29.2	17.3	12.1	1.3	4.8	4.2	/	/
Cc1ccc(CC2S/C(=C(/C#N)C(=O)NCc3ccco3)N(c3ccccc3)C2=O)cc1 (stereo not drawn)	10.4	-1.6	23.4*	0.2	-2.8	-0.7	10.1	12.8*
C#CCN(C[C@@H]1[C@@H](OC(=O)NCCCCCC)[C@@H](OC(=O)NCCCCCC)Cn2c(=O)ccc(=O)n21)S(=O)(=O)c1ccc(C)cc1	/	/	33.7*	-0.9	12.1	0.1	55.8*	-3.9
C[C@@H](N)P(=O)(O)C[C@H](Cc1ccccc1)C(=O)O	/	/	/	/	-0.7	-0.9	/	/
CC(C)C(Cl)=NOC(=O)Nc1ccc(S(N)(=O)=O)cc1	-13.1	-8.5	28.9*	-1.6	0.5	-3.3	68.5*	87.2*
O=C(CSc1ccc(-c2ccccc2)nn1)NC1CCCC1	48.0	-13.2	1.0	1.1	-3.8	2.6	/	/
CC(C)(C)NC(=O)CN(C(=O)c1ccc(CN2CCOCC2)o1)c1ccc2c(c1)OCCO2	-7.4	3.5	-3.3	-2.5	5.8	0.8	/	/
COC(=O)C1CN(Cc2cn(Cc3ccc(OC)cc3)nn2)CCS(=O)(=O)N1Cc1ccccc1 (stereo not drawn)	/	/	/	/	15.1	3.2	/	/
C#CCN(C[C@@H]1[C@@H](OC(=O)NCc2ccco2)[C@@H](OC(=O)NCc2ccco2)Cn2c(=O)ccc(=O)n21)S(=O)(=O)c1ccc(C)cc1	/	/	27.0*	-1.8	-1.7	1.6	41.3*	25.6*
